Laboratory results reported in the array DNA melting data of Ke et al. (doi:10.1101/2024.01.08.574731).

How the values were obtained:
[1] = folding enthalpy; higher = less favourable; fluorescence melt of hairpins on a sequencing array, two-state fit; settings: sodium 0.088 M
Procedure, shortened: (§1)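 On a sequenced MiSeq flow cell, library hairpins with annealed Cy3 and quencher oligos were imaged for Cy3 fluorescence in 2.5 °C steps up to 60 °C, in 50 mM Na-HEPES pH 8.0, 25 mM NaCl. Normalisation used pre-quench Cy3 and control constructs. Bootstrapped two-state fits gave melting temperature and folding enthalpy, combined by inverse variance across four replicates and with fitted temperatures raised by 9.35 °C to match UV melts.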

[2] = melting temperature; fluorescence melt of hairpins on a sequencing array, two-state fit, raised by 9.35 °C to match UV melts; settings: sodium 0.088 M
Procedure, shortened: as §1

Row | Sequence | folding enthalpy [1] | Tm [2]
1 | GTGACAGGAAACTGTCAC (((((((....))))))) | -42.1 kcal/mol | 65.2 °C
2 | GTGACAGGAAACTGTCGC (.(((((....))))).) | -30.2 kcal/mol | 53.9 °C
3 | GTGACAGGAAACTGTTAC ((.((((....)))).)) | -28.1 kcal/mol | 45.4 °C
4 | GTGACCGAAAGGTAACAC ((((((....)))..))) | -16.9 kcal/mol | 47.1 °C
5 | GTGACCGAAAGGTGCAC ((((((....))).))) | -19.9 kcal/mol | 49.4 °C
6 | GTGACGGAAACGTCAC ((((((....)))))) | -32.9 kcal/mol | 68.7 °C
7 | GTGACTCCGAAAGGACAC (((..(((....)))))) | -9.23 kcal/mol | 35.4 °C
8 | GTGACTCGAAAGAGCCAC (((.(((....))).))) | -38.2 kcal/mol | 54.5 °C
9 | GTGACTGAAAAGTCAC ((((((....)))))) | -37.6 kcal/mol | 61 °C
10 | GTGAGACGAAAGTCCAC (((.(((....)))))) | -22.8 kcal/mol | 53.8 °C
11 | GTGAGAGGAAACTCTTGC (..((((....))))..) | -20.3 kcal/mol | 29.4 °C
12 | GTGAGCGGAAACGCTTAC ((.((((....)))).)) | -27.1 kcal/mol | 51.6 °C
13 | GTGAGCGGAAACGTTCGC (.((.((....)).)).) | -27.8 kcal/mol | 43.9 °C
14 | GTGAGGGGAAACCCCCAC (((.(((....))).))) | -31.5 kcal/mol | 49.2 °C
15 | GTGAGGGGAAACCTTCAC ((((.((....)).)))) | -28.8 kcal/mol | 46 °C
16 | GTGAGTCGAAAGACACAC (((.(((....))).))) | -43.2 kcal/mol | 53.8 °C
17 | GTGAGTCGAAAGACGCAC (((.(((....))).))) | -34.4 kcal/mol | 60 °C
18 | GTGAGTGGAAACACTCGC (.(((((....))))).) | -33.1 kcal/mol | 54.9 °C
19 | GTGAGTGGAAACGCTCAC (((((.(....).))))) | -42.5 kcal/mol | 53.7 °C
20 | GTGAGTTCGAAAGAACAC (((..(((....)))))) | -15.4 kcal/mol | 44.6 °C
21 | GTGATACCGAAAGGTCAC (((..(((....)))))) | -19.5 kcal/mol | 41.9 °C
22 | GTGATACGAAAGTAACAC (((.(((....))).))) | -34.1 kcal/mol | 47.6 °C
23 | GTGATACGAAAGTAGCAC (((.(((....))).))) | -48.7 kcal/mol | 58.6 °C

Row | Sequence | folding enthalpy [1] | Tm [2]
24 | GTGATAGAAATATCAC ((((((....)))))) | -32.9 kcal/mol | 46.5 °C
25 | GTGATAGGAAACTATCAC (((((((....))))))) | -42.8 kcal/mol | 56.1 °C
26 | GTGATCCGAAAGGACCAC (((.(((....))).))) | -34.6 kcal/mol | 51.8 °C
27 | GTGATCGAAAGATACCAC ((((((....)))..))) | -10.5 kcal/mol | 26.6 °C
28 | GTGATCGAAAGATGTCAC ((((((....)))..))) | -13.7 kcal/mol | 29.9 °C
29 | GTGATCGAAAGATTGCAC ((((((....)))..))) | -14.5 kcal/mol | 30.4 °C
30 | GTGATCGGAAACGGTCAC ((((.((....)).)))) | -42.8 kcal/mol | 55 °C
31 | GTGATCGGAAACGGTTAC ((.(.((....)).).)) | -29.9 kcal/mol | 31.9 °C
32 | GTGATCTCGAAAGAGCAC (((..(((....)))))) | -25.7 kcal/mol | 45.5 °C
33 | GTGATGAAAATCAC (((((....))))) | -22.8 kcal/mol | 49.6 °C
34 | GTGATGGGAAACCATTAC ((.((((....)))).)) | -31.1 kcal/mol | 43.5 °C
35 | GTGATGGGAAACTATCGC (.(((.(....).))).) | -23.4 kcal/mol | 35.2 °C
36 | GTGATGTCGAAAGACCAC (((..(((....)))))) | -15 kcal/mol | 40.4 °C
37 | GTGATTACGAAAGTACAC (((..(((....)))))) | -10.1 kcal/mol | 27.8 °C
38 | GTGATTCGAAAGAACAC (((.(((....)))))) | -24.8 kcal/mol | 40.9 °C
39 | GTGATTCGAAAGAAGCAC (((.(((....))).))) | -43.9 kcal/mol | 56.5 °C
40 | GTGCAAGGAAACTTGCGC (.(((((....))))).) | -27.6 kcal/mol | 59.1 °C
41 | GTGCACCGAAAGGTACAC (((.(((....))).))) | -36.5 kcal/mol | 53.7 °C
42 | GTGCACCGAAAGGTTCAC (((.(((....))).))) | -42 kcal/mol | 50.5 °C
43 | GTGCACGAAAGTGACAC ((((((....))).))) | -25.9 kcal/mol | 52.9 °C
44 | GTGCACGAAAGTGGCCAC ((((((....)))..))) | -13.3 kcal/mol | 40.6 °C
45 | GTGCACGAAAGTGTTCAC ((((((....)))..))) | -12.3 kcal/mol | 37.4 °C
46 | GTGCACGGAAACGTGCGC (.(((((....))))).) | -14.7 kcal/mol | 63.9 °C

Row | Sequence | folding enthalpy [1] | Tm [2]
47 | GTGCAGCGAAAGCTCAC (((.(((....)))))) | -27 kcal/mol | 50.8 °C
48 | GTGCAGGGAAACCCACAC (((..((....))..))) | -19.2 kcal/mol | 32.4 °C
49 | GTGCAGGGAAACCCGCAC ((((.((....)).)))) | -42.2 kcal/mol | 54.9 °C
50 | GTGCAGGGAAACCTGTGC (..((((....))))..) | -21.6 kcal/mol | 44.6 °C
51 | GTGCAGTCGAAAGACCAC (((..(((....)))))) | -16.4 kcal/mol | 38.7 °C
52 | GTGCATCGAAAGATACAC (((.(((....))).))) | -35.2 kcal/mol | 47 °C
53 | GTGCATGGAAACGTGCAC (((((.(....).))))) | -47 kcal/mol | 55.8 °C
54 | GTGCCACGAAAGTGCAC (((.(((....)))))) | -27.5 kcal/mol | 58.5 °C
55 | GTGCCAGGAAACTGACAC (((.(((....))).))) | -35.5 kcal/mol | 47.5 °C
56 | GTGCCCCGAAAGGGTCAC (((.(((....))).))) | -34.6 kcal/mol | 57.7 °C
57 | GTGCCCGAAAGGGAGCAC ((((((....)))..))) | -25.2 kcal/mol | 55.6 °C
58 | GTGCCCGAAAGGGCCCAC ((((((....)))..))) | -5.79 kcal/mol | 41 °C
59 | GTGCCCGAAAGGGCGCAC ((((((....)))..))) | -8.85 kcal/mol | 64.8 °C
60 | GTGCCCGAAAGGGGACAC ((((((....)))..))) | -12.2 kcal/mol | 67 °C
61 | GTGCCCGAAAGGGGTCAC ((((((....)))..))) | -15.7 kcal/mol | 48.6 °C
62 | GTGCCCGGAAACAGGCAC (((((.(....).))))) | -40.4 kcal/mol | 54.9 °C
63 | GTGCCGGGAAACCGGTAC ((.((((....)))).)) | -30.3 kcal/mol | 57.2 °C
64 | GTGCCGGGAAACTGGCGC (.(((.(....).))).) | -30.4 kcal/mol | 53.4 °C
65 | GTGCCTGGAAACAGGTAC ((.((((....)))).)) | -32.7 kcal/mol | 53.6 °C
66 | GTGCGACGAAAGTCACAC (((.(((....))).))) | -43.9 kcal/mol | 54.3 °C
67 | GTGCGAGGAAACTCGCGC (.(((((....))))).) | -18.2 kcal/mol | 66.2 °C
68 | GTGCGCGAAAGCGGTCAC ((((((....)))..))) | -14.1 kcal/mol | 43.5 °C
69 | GTGCGCGAAAGCGTGCAC ((((((....)))..))) | -17.3 kcal/mol | 59.3 °C

Row | Sequence | folding enthalpy [1] | Tm [2]
70 | GTGCGCGGAAACGCGTAC ((.((((....)))).)) | -20.1 kcal/mol | 65.5 °C
71 | GTGCGCTCGAAAGAGCAC (((..(((....)))))) | -14.1 kcal/mol | 59.9 °C
72 | GTGCGGACGAAAGTCCAC (((..(((....)))))) | -12 kcal/mol | 60.9 °C
73 | GTGCGGGGAAACCCGCGC (.(((((....))))).) | -16.1 kcal/mol | 67.2 °C
74 | GTGCGGGGAAACCCGTGC (..((((....))))..) | -19.2 kcal/mol | 53.8 °C
75 | GTGCGGTCGAAAGACCAC (((..(((....)))))) | -13.3 kcal/mol | 57.5 °C
76 | GTGCGTCCGAAAGGACAC (((..(((....)))))) | -9.8 kcal/mol | 60.4 °C
77 | GTGCGTCGAAAGACTCAC (((.(((....))).))) | -40.2 kcal/mol | 49.6 °C
78 | GTGCGTGGAAACATGCAC ((((.((....)).)))) | -48.5 kcal/mol | 58.4 °C
79 | GTGCTCGAAAGAGAACAC ((((((....)))..))) | -19.6 kcal/mol | 44.5 °C
80 | GTGCTCGAAAGAGACAC ((((((....))).))) | -22.4 kcal/mol | 47.3 °C
81 | GTGCTCGAAAGAGGGCAC ((((((....)))..))) | -22.9 kcal/mol | 48.9 °C
82 | GTGCTCGAAAGAGTCAC ((((((....))).))) | -26.7 kcal/mol | 49.7 °C
83 | GTGCTCGCGAAAGCGCAC (((..(((....)))))) | -17.4 kcal/mol | 49.2 °C
84 | GTGCTGAAAAGCAC (((((....))))) | -28.1 kcal/mol | 66 °C
85 | GTGCTGCGAAAGCATCAC (((.(((....))).))) | -31.9 kcal/mol | 52 °C
86 | GTGCTGGGAAACCGGCAC ((((.((....)).)))) | -41.1 kcal/mol | 61 °C
87 | GTGCTGTCGAAAGACCAC (((..(((....)))))) | -13.1 kcal/mol | 45.4 °C
88 | GTGCTTCGAAAGAACCAC (((.(((....))).))) | -27.8 kcal/mol | 34.8 °C
89 | GTGCTTGGAAACGAGCAC (((((.(....).))))) | -40.1 kcal/mol | 55.5 °C
90 | GTGCTTTCGAAAGAACAC (((..(((....)))))) | -19.8 kcal/mol | 36.7 °C
91 | GTGGAAGGAAACTCCCAC ((((.((....)).)))) | -36.2 kcal/mol | 38.6 °C
